We go through five compounds from ChEMBL document CHEMBL1126255, “Excitatory amino acid receptor ligands. Synthesis and biological activity of 3-isoxazolol amino acids structurally related to homoibotenic acid” (J Med Chem, 1992).

Experiment [1] deals with T1, Glutamate receptor ionotropic, AMPA (Rattus norvegicus, UniProt P19490+P19491+P19492+P19493). Put plainly: Concentration required for 50% inhibition of [3H]AMPA binding to AMPA receptor in rat cortical slice preparation.
For experiment [2], the target named is Glutamate receptor ionotropic, kainate. Kind of experiment: Concentration required for 50% inhibition of [3H]-kainic acid binding to ionotropic glutamate receptor ionotropic kainate in rat cortical slice preparation.
For experiment [3], the target named is Glutamate NMDA receptor. Put plainly: Concentration required for 50% inhibition of [3H]-CPP binding to N-methyl-D-aspartate glutamate receptor in rat cortical slice preparation. Summed up: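 Rat brain membranes prepared by the Ransom and Stec method. [3H]CPP binding run per an earlier protocol, but ended by filtration through GF/B filters presoaked in 0.1% polyethyleneimine instead of centrifugation. At least three independent experiments per value.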

The target in experiment [4] is Glutamate NMDA receptor. Kind of experiment: Concentration required for 50% inhibition of [3H]-MK-801 binding to N-methyl-D-aspartate glutamate receptor in rat cortical slice preparation. Summed up:
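Fully stimulated rat brain membranes prepared by the Ransom and Stec method. Otherwise per an earlier protocol. At least three independent experiments per value.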

The target in experiment [5] is T1, Glutamate receptor ionotropic, AMPA. Kind of experiment: Concentration required for 50% inhibition of [3H]Glu binding to AMPA receptor in rat cortical slice preparation in the presence of 2.5 mM CaCl2.

As usually defined, the IC50 is the concentration that inhibits the measured activity by half. Regarding `NC(Cc1onc(O)c1CCO)C(=O)O` (configuration not stated), the half-maximal inhibitory concentration (IC50) was 2 µM in experiment [1]; above 100 µM in experiment [2]; above 100 µM on Glutamate NMDA receptor [3]; above 100 µM on Glutamate NMDA receptor [4]; 0.14 µM in experiment [5].

With `CCCCCCCCc1c(O)noc1CC(N)C(=O)O` (configuration not stated), the IC50 in experiment [1] is above 100 µM; in experiment [2] it was above 100 µM; at Glutamate NMDA receptor [3], above 100 µM; on Glutamate NMDA receptor [4], above 100 µM; in experiment [5], 0.02 µM.

Regarding `CC(C)(C)c1onc(O)c1CC(N)C(=O)O` (configuration not stated), the IC50 on Glutamate NMDA receptor [3] and on Glutamate NMDA receptor [4] was above 100 µM throughout.

Turning to `Cc1c(O)noc1CC(N)C(=O)O` (configuration not stated), the IC50 in experiment [1] was 0.6 µM; in experiment [2], above 100 µM; at Glutamate NMDA receptor [3], above 100 µM; at Glutamate NMDA receptor [4] it was above 100 µM; in experiment [5], 0.18 µM.

With `CCCCc1c(O)noc1CC(N)C(=O)O` (configuration not stated), the IC50 in experiment [1] was 2 µM; in experiment [2] it was above 100 µM; at Glutamate NMDA receptor [3], above 100 µM; at Glutamate NMDA receptor [4], above 100 µM; in experiment [5], 0.18 µM.
